# Source: PubChem
# STEP inh = STEP (human) phosphatase inhibition. P54829. AID 588621. 360,000 compounds, 0.25% hits. inhibition, % at 20 µM. recombinant STEP, OMFP fluorogenic substrate, fluorescence;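 active = inhibition at 20 µM, scaled per plate between control wells, above about 37%, limit read from the data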;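 note: 0% = DMSO with enzyme and substrate and 100% = substrate only without enzyme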
#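 material = STEP tyrosine phosphatase | reagent = fluorogenic phosphatase substrate OMFP at 25 µM final | doses = single compound dose of 20 µM, 1% DMSO final | schedule = 20 min reaction, room temperature, in the dark | measured by = fluorescence, 480/540 nm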
# DNMT1 inh = DNMT1 (human) enzyme inhibition. P26358. DNMT1 molecular beacon, Hinp1I cleavage, fluorescence. inhibition (reported as % activation of signal), % at 10 µM. 360,000 compounds, 0.83% hits. AID 588458; in the data active = inhibition above about 50%
# SUMO1-SIM PPI = modulators of human SUMO1-mediated protein-protein interactions; P63165; SUMO1 binding to a labelled peptide, TR-FRET, 1 h; inhibition, % at 20 µM; 360,000 compounds, 0.33% hits; AID 602429; in the data active = inhibition above about 37%
# Target sequence (P63165 whole entry, looked up): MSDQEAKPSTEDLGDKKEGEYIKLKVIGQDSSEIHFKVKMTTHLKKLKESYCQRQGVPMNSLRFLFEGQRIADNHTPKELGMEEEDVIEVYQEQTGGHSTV
# LMPTP inh = blocks human LMPTP phosphatase. recombinant LMPTP-A, OMFP fluorogenic substrate, fluorescence intensity. inhibition, % at 20 µM. 360,000 compounds, 0.22% hits;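 active = compounds that cut the enzyme signal by at least half of the control window in the single-dose screen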;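 note: plate controls were DMSO wells with enzyme plus substrate for no effect and substrate without enzyme for full effect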
# Target sequence (P24666 whole entry, looked up): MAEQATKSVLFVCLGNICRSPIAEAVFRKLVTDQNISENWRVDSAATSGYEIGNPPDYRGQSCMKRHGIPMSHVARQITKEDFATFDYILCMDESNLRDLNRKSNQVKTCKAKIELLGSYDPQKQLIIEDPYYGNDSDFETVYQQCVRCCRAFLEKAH
#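 Material: LMPTP-A; amount: 0.625 nM enzyme; doses: single 20 µM dose; times: reaction 50 min, room temperature, dark; technique: fluorescence intensity of OMFP turnover product; benchmarks: no-enzyme and uninhibited controls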
# Scp1 inh = inhibitors of human Scp-1 phosphatase. Q9GZU7. Recombinant Scp1, phosphopeptide, malachite green phosphate absorbance. inhibition, % at 20 µM. 340,000 compounds, 0.88% hits;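 active = inhibition above about 50% at 20 µM, limit read from the data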;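 note: plate controls were DMSO wells with enzyme for no effect and wells lacking enzyme for full effect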
# Target sequence (Q9GZU7 76-261 limits assumed): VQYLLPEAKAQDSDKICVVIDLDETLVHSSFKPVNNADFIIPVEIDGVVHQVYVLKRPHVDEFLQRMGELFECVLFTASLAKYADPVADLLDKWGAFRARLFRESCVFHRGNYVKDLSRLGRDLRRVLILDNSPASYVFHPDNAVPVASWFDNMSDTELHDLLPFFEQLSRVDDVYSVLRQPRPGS
#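 Test system: SCP-1 phosphatase catalytic domain, residues 76-261; measured by: colorimetric phosphate reagent with accelerator and stabiliser, absorbance at 630 nm; timing: enzyme reaction 45 min at room temperature, colour 5 min, stabilisation 30 min; also added: Phosphorylated 17-residue peptide substrate; compound dosing: one concentration, 20 µM, with 1.0% DMSO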
# Scp1 confirm = confirmation of human Scp-1 phosphatase inhibitors. 2,500 compounds, 61% hits. recombinant SCP-1 catalytic domain, phosphate release, malachite green absorbance. shares compounds with Scp1 inh. inhibition, % at 20 µM;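 note: plate controls were DMSO with enzyme for no effect and buffer wells lacking enzyme for full effect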
# MG interference = colorimetric interference in Scp-1 counter-screen. shares compounds with Scp1 inh. Colorimetric interference counterscreen, malachite green absorbance 630 nm. apparent inhibition (interference), % at 20 µM. 2,500 tested, under 10 active. AID 540313;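 note: compounds added after enzyme reaction finished so only phosphate colour detection is probed; plate controls were DMSO wells with completed Scp-1 reaction for no effect and substrate wells lacking enzyme for full effect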
# Scp1 DSF = validation of human Scp-1 inhibitors by thermal shift binding. shares compounds with Scp1 inh. Recombinant SCP1, Sypro Orange thermal shift Tm. thermal shift relative to vanadate control, % at 40 µM. 1,500 compounds, 25% hits;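 active = substances whose mean melting-temperature shift, as a percentage of the reference inhibitor's shift, reaches about 5.3%, limit read from the data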;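 note: 0% = Tm of DMSO wells and 100% = Tm with sodium orthovanadate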
# Numbers without * were called inactive; · = no result given. A selection: hits, their analogues and other compounds. The true share with any hit is near 1.7%.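 Rule for the calls, unless noted: active = inhibition of at least 30% at 20 µM; inactive = the rest.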
SMILES,STEP inh,DNMT1 inh,SUMO1-SIM PPI,LMPTP inh,Scp1 inh,Scp1 confirm,MG interference,Scp1 DSF
COc1ccc(Br)c(Cn2c(C)c(C(=O)NCc3ccc4c(c3)OCCO4)sc2=O)c1,4,-7,0,2,·,·,·,·
CC1CC(C)CN(C(=O)c2ccc3c(c2)N(Cc2ccccc2)CCS3)C1 (stereo not drawn),2,-2,2,5,79*,0,-13,·
O=C(Nc1ccccc1-c1ccccc1)c1ccccc1,-5,2,0,0,-2,·,·,·
O=C(O)c1cccc(-c2ccc3c(c2)OCO3)c1,0,-1,9,-1,-4,·,·,·
Cc1cccc(N2CCN(C(=O)CCCCCn3c(=S)[nH]c4ccc(N5CCOCC5)cc4c3=O)CC2)c1C,8,-4,-30,5,82*,-13,-19,·
COc1ccc2cc(C(=O)NCc3ccco3)c(=Nc3ccc(C(=O)O)cc3)oc2c1,5,1,-17,0,63*,34*,-20,-3
COc1ccc(OC)c(-c2nc3ccccc3nc2-c2ccccc2)c1,-1,-2,-11,2,58*,-27,-22,·
CCN1CCN(c2ccc(NC(=O)c3cc4ccccc4cc3OC)cc2C)CC1,-5,2,-21,0,65*,-23,-16,·
COc1ccc(S(=O)(=O)N(C)C[C@H]2Oc3ccc(NC(=O)c4ccncc4)cc3C(=O)N([C@H](C)CO)C[C@@H]2C)cc1,1,5,2,1,74*,3,-13,·
O=C(CCNC(=O)c1ccc([N+](=O)[O-])cc1)NNC(=O)c1ccncc1,-1,1,-28,-2,50*,6,-4,·
CCN1C(=O)[C@H]2[C@H]3CN=C(SCC4CC4)N3[C@@](Cc3ccccc3)(C(=O)OC)[C@H]2C1=O,-3,4,-2,2,82*,96*,-6,-12
O=C(N/N=C1\CCS(=O)(=O)c2ccc(F)cc21)c1ccc(O)cc1,-3,-1,-8,0,-11,·,·,·
CC1CCCCN1S(=O)(=O)c1ccc2c(c1)C(C)(C)C(=O)N2C (stereo not drawn),2,1,-3,0,-4,·,·,·
O=C1NC(=S)SC1=Cc1cccs1,1,-1,-9,0,53*,-2,-12,·
COc1ccc(/C=N/NC(=O)C(Cc2c[nH]c3ccccc23)NC(=O)OCC(C)C)cc1[N+](=O)[O-] (stereo not drawn),-1,-4,-6,-1,65*,-11,-13,·
Cn1c(SCC(=O)Nc2ccccc2)nnc1-c1ccc(NC(=O)CCc2ccccc2)cc1,-1,3,1,-1,0,·,·,·
COCCCN(C(=O)c1cc(-c2ccco2)nc2ccccc12)c1c(N)n(Cc2ccccc2)c(=O)[nH]c1=O,-1,30,-4,11,64*,47*,-10,5.4*
COCCN(C(=O)COC(=O)c1sccc1C)c1c(N)n(Cc2ccccc2)c(=O)[nH]c1=O,0,1,-8,0,-5,·,·,·
COc1c(-c2ccccc2)oc2c(ccc3occc32)c1=O,2,0,-9,2,-5,·,·,·
CCC/C(C#Cc1cc(OC)cc(OC)c1)=C1/c2ccccc2C(=O)N1c1ccccc1,-2,-1,-2,0,-7,·,·,·
COc1ccc(Cn2c(C)nc3c(c2=O)c2nc4ccccc4nc2n3Cc2ccco2)cc1,37,96*,69*,43,95*,·,·,·
CCCCN(C(=O)c1cc2c(s1)CCC2)c1c(N)n(CCC)c(=O)[nH]c1=O,4,33,1,3,60*,50*,-1,2
C=CCC[C@H](Cc1ccc(F)cc1)C(=O)OC[C@@H](C)NC(=O)[C@@H](CC=C)CC(=O)N[C@H](CO)Cc1ccccc1,0,1,-2,2,0,·,·,·
NC(=O)c1cc(S(=O)(=O)NCc2ccc(F)cc2)cs1,-2,-1,2,0,-5,·,·,·
COc1ccc(NC(=O)N(C)C[C@H]2Oc3ccc(NC(=O)c4ccncc4)cc3C(=O)N([C@H](C)CO)C[C@@H]2C)cc1,-1,12,0,-2,84*,15,-13,·
SMILES,STEP inh,DNMT1 inh,SUMO1-SIM PPI,LMPTP inh,Scp1 inh,Scp1 confirm,MG interference,Scp1 DSF
CC(Oc1ccc2c(-c3ccccc3)cc(=O)oc2c1)C(=O)NC(Cc1c[nH]c2ccc(O)cc12)C(=O)O (stereo not drawn),-1,8,-1,-1,27,·,·,·
O=C(O)c1cc(-c2ccc(/C=N/NC(=S)Nc3ccccc3)o2)ccc1Cl,1,18,22,1,52*,59*,-2,12*
O=C(Nc1ccccc1Cl)c1cnccn1,4,1,-4,-1,-4,·,·,·
C/C(CC(=O)NC1CCCCC1)=N\NC(=O)Cc1ccc(-c2ccccc2)cc1,2,15,4,1,69*,86*,-5,-7
Cc1ccc(NC(=O)c2cn(-c3cccc(C)n3)cn2)cc1,0,-1,1,-2,67*,-6,-13,·
CSc1ncc(CNc2cc([N+](=O)[O-])ccc2C)c(N)n1,2,-3,-23,1,3,·,·,·
Cc1ccc(C)c(NC(=O)CSc2ncnc3nc[nH]c23)c1,0,1,-2,0,58*,-19,-16,·
C1=CC2=NC34CCCCC3CC3=C(CCCC3)N4C2=CC1=NC1CCCCC1 (stereo not drawn),3,-4,-12,10,68*,-6,-5,·
O=C(CCN1C(=O)S/C(=C\c2ccc(Cl)cc2)C1=O)Nc1ccc(C(=O)O)cc1,8,1,-23,12,80*,72*,-13,-4
COc1cccc(C(=O)c2cn(CC(=O)NCc3ccco3)c3nc(C)ccc3c2=O)c1,-1,14,11,12,62*,66*,-8,-12
OC(c1ccccc1)(c1nc(-c2cccc3cccnc23)cs1)C(F)(F)F (stereo not drawn),-4,-3,-6,3,·,·,·,·
CC(=O)NC1=NC(=O)/C(=C/c2cc(C)n(-c3cccc(C(=O)O)c3)c2C)S1,34,93*,23,16,72*,53*,-21,5.3*
N#Cc1ccccc1OCC(=O)OCCCOC(=O)COc1ccccc1C#N,0,1,7,1,96*,-12,-16,·
O=C(CSc1nnc(SCc2cccc3ccccc23)s1)N/N=C/c1c[nH]c2ccccc12,-2,-21,2,4,-5,·,·,·
COC(=O)c1c(C(=O)OC)c(C)n(Cc2ccco2)c1C,-8,1,4,-1,3,·,·,·
